The text below walks through data of ChEMBL document CHEMBL4014267, “Anti-inflammatory and Antiosteoporosis Flavonoids from the Rhizomes of Helminthostachys zeylanica” (J Nat Prod, 2017).

Holding throughout (format): functional, cell-based
The test system of one test is BV-2. The test is described as follows: Antiinflammatory activity in mouse BV2 cells assessed as inhibition of LPS-induced nitric oxide production after 24 hrs by Griess assay. Conditions: BV-2, 24 h. Put shortly: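 Murine BV2 microglia were grown in DMEM with 5% FBS and stimulated with LPS (0.5 μg/mL). NO was read as nitrite accumulated in the medium 24 h after stimulation, using Griess reagent.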
On the technique in general: Nitrite, measured by Griess reagent, commonly stands in for NO production.

For test [1], the system named is RAW264.7. Briefly: Antiosteoporotic activity in mouse RAW264.7 cells assessed as inhibition of RANKL-induced osteoclast differentiation after 4 to 5 days by TRAP assay. The procedure, abridged: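 RAW264.7 macrophages were differentiated for 4−5 days in DMEM with 100 ng/mL recombinant murine RANKL, alone or with test agent at 1, 3, 10 or 20 μM. Cells were then fixed and TRAP activity was read with a p-nitrophenylphosphate reaction buffer.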

In test [2] the test system is RAW264.7. The test is described as follows: Osteoblastogenic activity in mouse […] cells at 10 uM.

Active and inactive are the calls of the source. The calls are words filed in the database; no cut-off is given here.

In general, IC50 refers to the concentration needed to halve the response being measured. For `CC1=CCCC(C)(C)C12Cc1c(c(O)cc3oc4c(=O)c5c(O)cc(O)cc5oc4c13)O2` (stereo not drawn), the IC50 turned out to be 18 µM with BV-2 and 4.5 µM in the test with RAW264.7 [1]. In the test with RAW264.7 [2], the outcome was inactive.

In the case of `CC1(C)CCC[C@]2(C)Oc3c(O)cc4oc5c(=O)c6c(O)cc(O)cc6oc5c4c3C[C@H]12`, the IC50 with BV-2 amounted to 7 µM; in the test on RAW264.7 [1], 3.5 µM. Further, the outcome with RAW264.7 [2] was inactive.

Regarding `C=C1CCCC(C)(C)[C@H]1Cc1c(O)cc2oc(-c3ccc(O)c(O)c3)cc(=O)c2c1O`, in the test with BV-2, the IC50 was found to be 6.5 µM.

For `CC1(C)CC=C[C@]2(C)Oc3c(O)cc4oc5c(=O)c6c(O)cc(O)cc6oc5c4c3C[C@H]12` [UGONIN O], the IC50 with BV-2 was determined as 7.7 µM; in the test on RAW264.7 [1], 3.3 µM. The outcome in the test on RAW264.7 [2] was inactive.

For the molecule `CC1=CCCC(C)(C)C1Cc1c(O)cc(/C=C/c2ccc(O)cc2)cc1O` (stereo not drawn), the IC50 in the test on BV-2 was 6.2 µM.

On to `CC1(C)CCC[C@@]2(C)Oc3c(c(O)cc4oc(-c5ccc(O)c(O)c5)cc(=O)c34)C[C@H]12`, for which the IC50 with BV-2 is 24.1 µM; with RAW264.7 [1] it was > 10 µM. Moreover, the outcome with RAW264.7 [2] was inactive.

Turning to `CC1(C)CCC[C@]2(C)Oc3c(c(O)cc4oc(-c5ccc(O)c(O)c5)cc(=O)c34)C[C@H]12`, the values for the IC50 in the test on BV-2 and in the test with RAW264.7 [1] were 19.7 µM and 4.6 µM, respectively. In the test with RAW264.7 [2], the result was inactive.

Regarding `O=c1c(-c2ccc(O)cc2)coc2cc(O)cc(O)c12` [GENISTEIN], in the test with RAW264.7 [1], the IC50 is 11.4 µM.

In the case of `C=C1CCCC(C)(C)[C@H]1Cc1c(OC)cc2oc(-c3ccc(O)c(O)c3)c(OC)c(=O)c2c1O`, the IC50 in the test with BV-2 worked out at 6.7 µM; with RAW264.7 [1], 3.2 µM. Moreover, the outcome in the test on RAW264.7 [2] was inactive.

With `S=C(S)N1CCCC1` [PYRROLIDINE DITHIOCARBAMATE], the IC50 in the test with BV-2 was 10.8 µM.

For the molecule `CC1=CCCC(C)(C)C1Cc1c(O)c(O)cc2oc3c(=O)c4c(O)cc(O)cc4oc3c12` (stereo not drawn) [UGONIN M], the IC50 in the test on BV-2 worked out at 10.1 µM; in the test with RAW264.7 [1], 2.5 µM. For the same molecule, the result in the test with RAW264.7 [2] was inactive.

As for `C=C1CCCC(C)(C)[C@H]1Cc1c(OC)cc2oc(-c3ccc(O)c(O)c3)cc(=O)c2c1O`, the figures for the IC50 with BV-2 and with RAW264.7 [1] were 8.1 µM and 1.8 µM, respectively. In addition, the result in the test with RAW264.7 [2] was Active.
